# KCC2 mod: KCC2 cotransporter modulators, thallium flux, primary screen, cell-based, HEK293 KCC2, FluoZin-2 fluorescence, MLSMR | KCC2 cells, thallium flux FluoZin-2 fluorescence | B-score of Tl+ flux slope (higher = more flux/activation; lower = inhibition) at 10 µM | hit rate 2.2% among 190,000;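 active = thallium flux slope and its plate-corrected score both differing from the plate sample mean at a set confidence after two filtering rounds, in either direction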;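 also: slope of fluorescence scaled to starting intensity during 10 to 20 s after thallium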
# PMI act: activators of human PMI, primary screen, biochemical, fluorescence intensity, near-Km mannose 6-phosphate. Mannose-6-phosphate isomerase (Homo sapiens), P34949. purified human PMI, coupled resazurin fluorescence, 20 min; active compounds read high; 1 = vehicle control, 0 substrate-free wells. activation factor at 20 µM. hit rate 0.005% among 190,000. AID 1214, 2008;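 active = activation factor of 2 or more at 20 µM, relative to plate controls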
# ROMK mod: ROMK potassium channel modulators, primary screen, cell-based, thallium flux, MLSMR library; AID 1918, 2009; hit rate 2% among 130,000; Tet-inducible ROMK, thallium flux fluorescence; actives lie on both sides; ATP-sensitive inward rectifier potassium channel 1 (Homo sapiens), P48048; B-score at 10 µM;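 active = signal ratio slope over the read window, or its plate-corrected B-score, at least 3 SD from the plate mean, either direction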;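 also: B-score of the F/F0 ratio slope over 7 to 12 s after thallium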
# ABCB1 block: ABCB1 efflux pump inhibitors, primary screen, cell-based, multiplex, flow cytometry, ABCG2 counter-screen | CCRF-Adr cells, JC-1 efflux | inhibition, % at 6.6 µM | hit rate 0.067% among 190,000; in the data active = inhibition above about 40%;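 also: 0% = vehicle and 100% = reference inhibitor; higher value means more JC-1 retained so stronger ABCB1 efflux block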
# Target sequence (P08183 whole entry, looked up): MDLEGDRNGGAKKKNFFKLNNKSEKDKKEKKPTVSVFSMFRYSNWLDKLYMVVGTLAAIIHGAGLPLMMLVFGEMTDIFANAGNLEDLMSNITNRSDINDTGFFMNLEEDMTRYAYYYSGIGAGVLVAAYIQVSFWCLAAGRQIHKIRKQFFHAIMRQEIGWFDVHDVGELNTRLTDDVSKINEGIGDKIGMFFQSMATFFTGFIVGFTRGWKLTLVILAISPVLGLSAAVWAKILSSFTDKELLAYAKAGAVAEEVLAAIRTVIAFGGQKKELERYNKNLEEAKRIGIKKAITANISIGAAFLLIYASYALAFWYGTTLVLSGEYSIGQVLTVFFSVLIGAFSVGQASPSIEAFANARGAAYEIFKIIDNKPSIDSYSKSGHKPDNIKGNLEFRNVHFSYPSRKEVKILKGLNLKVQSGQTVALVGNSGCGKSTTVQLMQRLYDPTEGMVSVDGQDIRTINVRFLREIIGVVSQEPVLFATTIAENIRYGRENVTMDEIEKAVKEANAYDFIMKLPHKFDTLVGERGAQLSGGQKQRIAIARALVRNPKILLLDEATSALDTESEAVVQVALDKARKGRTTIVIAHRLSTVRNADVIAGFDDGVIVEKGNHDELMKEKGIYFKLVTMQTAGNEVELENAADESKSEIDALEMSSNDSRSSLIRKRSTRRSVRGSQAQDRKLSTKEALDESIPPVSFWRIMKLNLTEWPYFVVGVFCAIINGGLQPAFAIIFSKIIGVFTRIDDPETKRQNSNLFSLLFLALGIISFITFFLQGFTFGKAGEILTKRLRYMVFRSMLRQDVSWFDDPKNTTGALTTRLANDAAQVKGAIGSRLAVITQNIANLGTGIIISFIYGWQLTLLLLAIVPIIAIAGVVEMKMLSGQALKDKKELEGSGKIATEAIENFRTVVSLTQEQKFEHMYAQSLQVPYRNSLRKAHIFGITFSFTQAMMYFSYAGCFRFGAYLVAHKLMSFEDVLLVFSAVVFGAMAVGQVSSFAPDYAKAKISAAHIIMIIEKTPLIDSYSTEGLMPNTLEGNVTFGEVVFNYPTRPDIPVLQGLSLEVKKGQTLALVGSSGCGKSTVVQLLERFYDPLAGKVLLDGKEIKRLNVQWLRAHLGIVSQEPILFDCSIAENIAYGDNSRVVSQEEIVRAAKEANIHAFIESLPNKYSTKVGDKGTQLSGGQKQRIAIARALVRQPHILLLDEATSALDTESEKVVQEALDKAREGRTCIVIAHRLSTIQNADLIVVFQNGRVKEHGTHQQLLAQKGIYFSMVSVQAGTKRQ
# PMI act hi M6P: human PMI activators, high substrate, primary screen, biochemical, fluorescence intensity, near-saturating mannose 6-phosphate | Mannose-6-phosphate isomerase (Homo sapiens), P34949 | coupled PMI enzyme assay, resazurin fluorescence, 20 min; active compounds read high; 1 = untreated enzyme, 0 = substrate-free blank | activation factor at 20 µM | hit rate 0.34% among 190,000 | AID 1216, 2008;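 active = activation factor of 2 or more at 20 µM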
#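 Material: human phosphomannose isomerase with PGI, G6PDH, diaphorase coupling enzymes / Reagent: Man-6-P substrate 1.0 mM / Dosing: single compound dose of 20 µM, 1% DMSO final / Incubation: enzyme reaction with compound 20 min at room temperature / Signal: resorufin fluorescence (Ex 544/Em 590 nm) from resazurin via diaphorase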
# ABCG2 block: ABCG2 efflux pump inhibitors, primary screen, multiplex with ABCB1, IgMXP3 cells, flow cytometry; JC-1 efflux; inhibition, % at 6.6 µM; hit rate 0.1% among 190,000; AID 1325, 2008;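 active = inhibition above 80%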;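 also: 0% = DMSO and 100% = nicardipine control wells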
#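 System: two drug-resistant human cell lines, ABCG2 and ABCB1; controls: nicardipine high and DMSO low controls; times: 10 min exposure at 25 °C with rotation, no wash; detection: flow cytometry of retained JC-1 fluorescence; read-out basis: percent efflux inhibition, scaled nicardipine 100% to DMSO 0%; doses: one concentration, 6.6 µM final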
# ROMK retest: ROMK channel modulator hit retest, confirmation, cell-based, thallium flux, duplicate, resupplied hits | normalized thallium flux (F/F0 slope) at 10 µM | shares compounds with ROMK mod | hit rate 54% among 3,000 | AID 1917, 2009 | fluorescence ratio; active compounds read low;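 active = Flux at 10 µM at least 3 SD below or above vehicle control mean in one or both replicates; inconclusive = no clear call, values can overlap the other calls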
# An asterisk follows results filed as active; ? = inconclusive; . = no result given. Shown are actives, neighbours in structure and some others; about 3.3% of the full set was active somewhere.
SMILES,KCC2 mod,PMI act,ROMK mod,ABCB1 block,PMI act hi M6P,ABCG2 block,ROMK retest
O=C(Nc1cccnc1)c1ccc(Cl)c(S(=O)(=O)N2CCCCCC2)c1,-1,1,.,1,1,6,?
CC(=O)NS(=O)(=O)c1ccc(NC(=O)c2ccc(Br)o2)cc1,.,1,0.05,0,1.1,0,.
NC(=O)c1cc(-c2ccccc2)nc(Oc2ccccc2)n1,0.04,0.9,-3.6*,-2,0.9,0,0.077
COc1ccc2[nH]cc(CCN=C3SCC(=O)N3C)c2c1,0.67,1.1,0.17,0,1.1,1,.
O=C1COc2ccc(C(=O)c3ccccc3C(=O)NCc3ccccc3)cc2N1,.,1,0.048,.,1,.,.
COc1cc2c(cc1OC)CN(C(=O)c1ccc3nc[nH]c3c1)CC2,-1.1,1.1,3.4*,0,1,4,0.084
CCOc1ccc(N2C(=O)C3ON(c4ccccc4)C(c4ccco4)C3C2=O)cc1 (configuration not stated),1,1,.,1,1,7,.
COc1ccc(S(=O)(=O)NCc2ccccc2Cl)cc1OC,-0.047,0.8,.,1,0.9,2,0.076
CCCOc1cc(C)c(S(=O)(=O)NC2CC(C)(C)NC(C)(C)C2)cc1C,-0.11,1,-4.4*,0,1,16,0.062*
CCCCN(CCCC)C(=O)CSc1nnc2n(C)c(=O)c3c4c(sc3n12)CCCC4,0.31,1,-3.6*,0,1,0,0.049*
Cc1cccc(N2C(=S)NC3c4ccccc4OC2(C)C3C(=O)N(C)C)c1 (configuration not stated),0.28,1.1,-4.4*,0,1.2,3,0.064*
CC1=NN(c2ccc(Cl)c(C(=O)O)c2)C(=O)C1,1.1,1,.,1,1,12,.
Oc1c(Br)cc(Cl)cc1C=Nc1ccccc1Br,0.03,1.2,3.5*,0,1.1,-2,?
CC(C)CNC(=O)c1ccc(Cl)c(Cl)c1,0.43,0.9,-0.046,2,0.9,23,.
Cc1cccc(COCC(Cc2ccccc2)N2CCN(C(=O)c3cccc(Cl)c3)CCC2=O)c1 (configuration not stated),-0.44,1,-2.9*,4,1.1,6,0.054*
Cc1ccc(-c2nc(NC(=O)c3cc(C(C)(C)C)nn3C)sc2C)cc1Cl,0.64,.,.,.,.,.,.
O=C(Cc1ccccc1)Nc1ccc(N2CCCC2)cc1,1,1.4,0.037,0,1.6,1,.
CC1CCCCN1C(=O)Cn1cc(/C=C2/C(=O)Nc3ccccc32)c2ccccc21 (configuration not stated),-0.67,0.8,.,1,0.8,1,0.078
O=C(Nc1nnc(-c2ccccc2F)s1)C1CCN(S(=O)(=O)c2ccc(Cl)cc2)CC1,0.095,0.9,.,0,0.9,0,0.078
O=C(c1ccccc1F)N1CCN(c2ccc([N+](=O)[O-])c3cccnc23)CC1,-1.6,0.8,-3.1,1,0.4,8,.
CCOC(=O)/C(=N\Nc1cc(C(F)(F)F)ccc1Cl)N(CC)CC,0.78,1,-0.79,0,1.1,2,.
CCC(C)NC(=O)CSc1nc2c(sc3ccccc32)c(=O)n1CCCN1CCOCC1 (configuration not stated),0.42,0.9,2.6*,1,1,3,0.076
O=C(C[n+]1ccc2ccccc2c1)c1ccc(NC(=O)c2ccccc2)cc1,0.54,1.3,-0.3,0,1,1,.
CCCC1(C(=O)OC)NC(c2cccc(F)c2)C2C(=O)N(CC)C(=O)C21 (configuration not stated),1.6,0.9,.,1,0.9,4,0.071
CC1CCc2sc(C(=O)OCC(=O)NCc3ccc(F)cc3)cc2C1 (configuration not stated),0.38,0.9,.,0,0.9,0,.
SMILES,KCC2 mod,PMI act,ROMK mod,ABCB1 block,PMI act hi M6P,ABCG2 block,ROMK retest
CCC1(C)CC(CCNS(=O)(=O)c2ccc(C)cc2)(c2ccc(C)cc2)CCO1 (configuration not stated),-0.17,0.9,.,2,0.8,4,.
CCOC(=O)COn1c(=O)c(-c2cccs2)[n+]([O-])c2ccccc21,1.8,0.8,-4.2*,0,0.7,2,0.059*
CC1C(=O)C(C)C(c2ccc([N+](=O)[O-])cc2)NC1c1ccc([N+](=O)[O-])cc1 (configuration not stated),0.43,.,0.47,0,.,1,.
CCC(C)[C@H](NC(=O)NCc1ccc(S(N)(=O)=O)cc1)C(=O)O (some centres not stated),1.1,.,.,.,.,.,.
CCn1cc(C(=O)OCC(=O)c2cc(C)n(-c3ccc(OC(F)F)cc3)c2C)c(=O)c2ccc(C)nc21,-2.5,0.9,-3.2*,2,1,8,0.063*
OC(COCc1cccs1)CN1CCN(c2cccc(Cl)c2)CC1 (configuration not stated),-0.17,1.1,-2.6*,2,1.1,4,0.054*
CCN1CCN(C(=O)c2ccc3c(=O)n(C4CCCC4)c(=S)[nH]c3c2)CC1,.,1,.,0,1,2,.
CCN1C(=C(C#N)C#N)C=Cc2cc(C)ccc21,1.2,1,-0.52,1,0.9,11,.
O=C(COC(=O)CSc1ccc2ccccc2c1Br)NC1CC1,-0.38,1,-0.16,2,1,19,.
CCCCOC(=O)c1ccc(NC(=O)c2cnccn2)cc1,-0.47,1,.,3,1,49,.
CCN(CC)C(=O)CSC(Nc1ccc(F)cc1)=C(C#N)C#N,-0.025,.,.,.,.,.,0.059*
c1ccc(Nc2nc(N3CCCC3)nc(N3CCCC3)n2)cc1,1,0.9,.,-1,1,8,.
CCCCOC(=O)CSC1=C(C#N)C(c2cccnc2)C(C(=O)OCC)=C(c2ccccc2)N1 (configuration not stated),-1.4,0.9,-3.4*,4,0.9,10,0.067*
NS(=O)(=O)c1ccc(CCNC(=O)CCCCCn2c(=S)[nH]c3ccc(Br)cc3c2=O)cc1,1.2,1.1,0.28,0,1.1,-1,.
CC(=O)c1cc2c(cc1NC(=O)c1cc3nc(C(C)C)cc(C(F)(F)F)n3n1)OCO2,.,0.9,.,1,0.8,7,0.075
CCCNC(=O)c1ccc(Cl)cc1Cl,-0.064,.,.,.,.,.,.
CCN(CCNC(=O)C1CCCN(Cc2nc(-c3ccc(OC)cc3)oc2C)C1)c1ccccc1 (configuration not stated),0.7,0.9,-3.9*,9,0.9,9,0.059*
